# According to article PMC2735501 (Journal of medicinal chemistry, 2009):
# Assays:
# [1] = tested on: cytokine production by OVA stimulated splenocytes; assay: Mouse splenocyte cytokine assay; format: cell-based; conditions: for inhibiting TH2 cytokine production compared with dexamethasone (in words): IL-5, IL-13, 10 nM (Figure 9)
# In short: (§1)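 Female Balb-C mice (6–8 weeks) were immunized s.c. weekly for four weeks with 25 µg OVA adsorbed to 1 mg alum in 200 µl PBS. Splenocytes were strained and resuspended at 1.3×10^6 cells/mL in RPMI-1640, then given test material in DMSO plus OVA. Replicate control wells held DMSO or DMSO+OVA. Supernatant cytokines were read by sandwich ELISA at 450 nm against standards in each replicate assay. Viability was checked by trypan blue count.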
# IL-5 production = IL-5 production by OVA stimulated mouse splenocytes; format: cell-based; conditions: pure compounds or fractions
# In short: as §1
SMILES,inhibiting TH2 cytokine production compared with dexamethasone (in words) [1],suppression of IL-5 production (in words) (IL-5 production),suppression of cytokine production by OVA stimulated splenocytes (in words) [1]
CC(C)C(=O)O[C@H]1[C@H](C)OC(=O)[C@@H](NC(=O)c2cccc(NC=O)c2O)[C@@H](C)OC(=O)[C@@H]1Cc1ccccc1 [compound 2],as effective as dexamethasone,,
CCCCCC[C@H]1C(=O)O[C@H](C)[C@H](NC(=O)c2cccc(NC=O)c2O)C(=O)O[C@@H](C)[C@@H]1OC(=O)c1ccccc1 [compound 7],as effective as dexamethasone,,
C[C@@H]1OC(=O)[C@@H](NC(=O)c2cccc(NC=O)c2O)[C@@H](C)OC(=O)[C@H](Cc2ccccc2)[C@H]1O [compound 10],,low micromolar,low micromolar
